Measurements published in ChEMBL document CHEMBL4808163, “Benzothiazolyl and Benzoxazolyl Hydrazones Function as Zinc Metallochaperones to Reactivate Mutant p53” (J Med Chem, 2021).
Active and inactive are the calls of the source. The calls are words filed in the database; no cut-off is given here.

How the values were obtained:
[1] = Binding affinity to Zn(II)+ incubated for 60 mins using RhodZin-3 by fuorescence assay
[2] = Induction of Zinc-dependent p53 R175H mutant refolding by assessing wild type conformation
Outline: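 Cells grown on coverslips and treated, fixed in 4% paraformaldehyde 10 min, permeabilized in 0.5% Triton X-100 5 min. Stained overnight with conformation-specific antibodies PAB1620 (1:50, wild-type fold) and PAB240 (1:400, misfolded/unfolded), then goat anti-mouse IgG secondary for 40 min.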

TOV112D [3] = test: Growth inhibition of human TOV112D cells harbouring p53 R175H mutant incubated for 3 days by MTS assay; assay type: functional, cell-based; details: 72 h
[4] = Ratio of EC50 for test compound to EC50 for ZMC1 for growth inhibition of human TOV-112D cells harbouring p53 R175H mutant incubated for 3 days by MTS assay; assay type: functional, TOV112D; details: time 3 day
NCI-H1299 [5] = test: Induction of ROS production in human H1299 cells at 0.75 uM incubated for 24 hrs by CellRox green based fluorescence flow cytometry relative to ZMC1; assay type: functional
[6] = Apparent permeability in human Caco-2 cells at 5 uM measured up to 90 mins by LC-MS/MS analysis; assay type: ADME, cell-based
[7] = Binding affinity to Zn(II)+ incubated for 60 mins using FluoZin-3 by fuorescence assay
Mu-type opioid receptor = Mu-type opioid receptor (Homo sapiens, UniProt P35372); test: Displacement of [3H]DAMGO from human recombinant mu receptor at 10 uM after 120 mins by scintillation counting analysis relative to control; details: probe [3H]DAMGO
Sequence of Mu-type opioid receptor (P35372 whole entry): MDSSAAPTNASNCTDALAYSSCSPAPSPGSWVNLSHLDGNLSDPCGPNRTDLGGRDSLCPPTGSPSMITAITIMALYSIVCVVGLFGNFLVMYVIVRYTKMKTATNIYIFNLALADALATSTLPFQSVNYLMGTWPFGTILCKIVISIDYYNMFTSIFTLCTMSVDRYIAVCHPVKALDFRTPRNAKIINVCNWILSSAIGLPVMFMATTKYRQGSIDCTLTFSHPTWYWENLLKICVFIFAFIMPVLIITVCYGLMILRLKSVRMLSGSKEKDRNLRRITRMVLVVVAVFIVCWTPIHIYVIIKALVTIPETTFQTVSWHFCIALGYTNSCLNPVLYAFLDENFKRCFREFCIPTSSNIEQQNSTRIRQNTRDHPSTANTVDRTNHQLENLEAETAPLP

hERG (KCNH2) = hERG (KCNH2) (Homo sapiens, UniProt Q12809); test: Displacement of [3H]-dofetilide from human recombinant ERG at 10 uM relative to control; details: probe [3H]-dofetilide
Sequence of hERG (KCNH2) (Q12809 whole entry): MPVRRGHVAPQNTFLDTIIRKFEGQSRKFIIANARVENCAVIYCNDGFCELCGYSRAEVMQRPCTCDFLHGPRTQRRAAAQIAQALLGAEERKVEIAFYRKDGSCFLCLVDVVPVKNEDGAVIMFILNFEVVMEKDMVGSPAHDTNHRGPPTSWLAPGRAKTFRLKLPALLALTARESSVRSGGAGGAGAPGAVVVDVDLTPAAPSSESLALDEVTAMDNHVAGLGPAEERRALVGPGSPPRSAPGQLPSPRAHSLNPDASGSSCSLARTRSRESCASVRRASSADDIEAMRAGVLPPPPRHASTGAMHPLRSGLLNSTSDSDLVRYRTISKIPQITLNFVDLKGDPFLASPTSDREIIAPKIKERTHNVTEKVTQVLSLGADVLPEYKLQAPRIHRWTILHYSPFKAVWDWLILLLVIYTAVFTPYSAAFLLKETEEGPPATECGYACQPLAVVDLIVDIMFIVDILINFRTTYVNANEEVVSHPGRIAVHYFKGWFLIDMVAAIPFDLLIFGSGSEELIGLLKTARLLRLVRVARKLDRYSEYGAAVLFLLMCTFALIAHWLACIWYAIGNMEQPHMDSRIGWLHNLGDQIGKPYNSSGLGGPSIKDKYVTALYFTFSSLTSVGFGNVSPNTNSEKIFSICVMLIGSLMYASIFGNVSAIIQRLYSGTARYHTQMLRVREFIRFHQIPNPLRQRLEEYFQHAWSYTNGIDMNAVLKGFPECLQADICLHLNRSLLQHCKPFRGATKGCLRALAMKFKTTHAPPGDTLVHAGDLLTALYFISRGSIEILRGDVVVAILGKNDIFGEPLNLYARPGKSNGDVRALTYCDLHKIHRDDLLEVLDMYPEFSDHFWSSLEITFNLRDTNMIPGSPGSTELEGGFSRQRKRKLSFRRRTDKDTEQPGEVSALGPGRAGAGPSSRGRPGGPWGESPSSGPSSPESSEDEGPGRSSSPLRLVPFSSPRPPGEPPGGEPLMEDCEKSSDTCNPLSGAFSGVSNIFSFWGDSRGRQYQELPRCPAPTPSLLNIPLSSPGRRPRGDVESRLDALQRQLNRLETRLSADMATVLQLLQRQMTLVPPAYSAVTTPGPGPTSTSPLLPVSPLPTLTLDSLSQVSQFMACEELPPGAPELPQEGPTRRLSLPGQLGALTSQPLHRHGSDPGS

[8] = molecular target: 5-hydroxytryptamine receptor 2A (Homo sapiens, UniProt P28223); test: Displacement of [125I]+/-DOI from human recombinant 5-HT2A receptor at 10 uM after 60 mins by scintillation counting analysis relative to control; details: recombinant human 5-HT2A receptor, probe [125I]+/-DOI
Sequence of 5-hydroxytryptamine receptor 2A (P28223 whole entry): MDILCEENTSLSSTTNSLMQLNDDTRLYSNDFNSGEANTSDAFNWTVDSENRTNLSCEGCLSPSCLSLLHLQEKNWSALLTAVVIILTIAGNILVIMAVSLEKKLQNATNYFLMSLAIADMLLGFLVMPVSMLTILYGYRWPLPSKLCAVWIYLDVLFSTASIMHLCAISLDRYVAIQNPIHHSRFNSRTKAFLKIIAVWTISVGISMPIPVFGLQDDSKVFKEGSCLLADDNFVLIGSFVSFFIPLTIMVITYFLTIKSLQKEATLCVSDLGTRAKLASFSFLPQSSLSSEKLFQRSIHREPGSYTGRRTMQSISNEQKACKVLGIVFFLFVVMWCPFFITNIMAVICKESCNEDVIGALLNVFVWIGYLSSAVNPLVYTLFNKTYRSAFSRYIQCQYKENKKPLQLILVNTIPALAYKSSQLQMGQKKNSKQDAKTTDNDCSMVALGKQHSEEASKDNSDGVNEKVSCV

Sodium channel site 2 = test: Displacement of [3H]batrachotoxinin from rat Sodium channel site 2 at 10 uM incubated for 60 mins by radiometric scintillation analysis relative to control; details: rat sodium channel site 2, probe [3H]batrachotoxinin
[9] = molecular target: Sodium-dependent noradrenaline transporter (Homo sapiens, UniProt P23975); test: Displacement of [3H]nisoxetine from recombinant human norepinephrine transporter at 10 uM incubated for 120 mins by radiometric scintillation analysis relative to control; assay type: ADME; details: probe [3H]nisoxetine
Sequence of Sodium-dependent noradrenaline transporter (P23975 whole entry): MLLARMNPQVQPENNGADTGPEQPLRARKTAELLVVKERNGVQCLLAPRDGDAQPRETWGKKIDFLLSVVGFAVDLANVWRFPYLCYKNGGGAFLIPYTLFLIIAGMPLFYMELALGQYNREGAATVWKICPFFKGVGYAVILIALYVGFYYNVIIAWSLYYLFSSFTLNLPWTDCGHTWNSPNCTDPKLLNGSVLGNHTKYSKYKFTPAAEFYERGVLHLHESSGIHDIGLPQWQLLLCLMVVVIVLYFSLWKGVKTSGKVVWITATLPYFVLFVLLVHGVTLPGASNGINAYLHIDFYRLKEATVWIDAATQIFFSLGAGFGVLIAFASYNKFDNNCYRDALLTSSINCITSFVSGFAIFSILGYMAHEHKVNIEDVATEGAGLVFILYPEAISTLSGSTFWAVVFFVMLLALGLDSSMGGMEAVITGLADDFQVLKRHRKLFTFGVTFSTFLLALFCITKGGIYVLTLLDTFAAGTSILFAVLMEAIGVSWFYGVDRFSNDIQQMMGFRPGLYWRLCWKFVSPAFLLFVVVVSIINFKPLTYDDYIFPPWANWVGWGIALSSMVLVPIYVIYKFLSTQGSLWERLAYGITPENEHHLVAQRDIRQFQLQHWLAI

TOV112D [10] = test: Anticancer activity against human TOV112D cells harbouring p53 R175H mutant xenografted NCr nu/nu mouse assessed as tumor growth inhibition at 5.73 mg/kg, ip relative to control; assay type: functional; details: read-out: TGI
Outline: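 Tumors (five per group) were grown to 50 mm³, then the compound was given ip daily. Dimensions were measured every other day, with volume = L × W² × π/6. Significance was tested by Student's t test.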

NCI-H460 = test: Cytotoxicity against human NCI-H460 cells harbouring p53 wild type; assay type: functional, cell-based
Outline: (§1)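 5000 cells/well seeded; serial compound dilutions added next day at about 50% confluence. Growth read by MTS or Calcein AM after 3 days. Three independent experiments, each in triplicate; significance by Student's t test.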

NCI-H1299 [11] = test: Cytotoxicity against p53-null human H1299 cells; assay type: functional, cell-based; outline: as §1

Compound	Kd ([1]; read-out: Kd)	Activity [2]	EC50 (TOV112D [3])	Ratio EC50 [4]	Ratio (NCI-H1299 [5])	Kd [7]	other results
C/C(=N\NC(=S)NC1CCN(c2ccccn2)CC1)c1ccccn1		inactive					Kd [1]: Not Active
C/C(=N\NC(=S)N(C)C)c1ccccn1	25.6 nM	Active	1 nM	0.2	1.3		Papp at […], 5 µM [6]: 7.3 ×10⁻⁶ cm/s
C/C(=N\Nc1nc2ccccc2o1)c1cc(OCCN(C)C)ccn1		Active	53 nM	5.6	1.4	47 nM	inhibition at 2 h, 10 µM (Mu-type opioid receptor): 0%; inhibition at 10 µM (hERG (KCNH2)): 51%; inhibition at 1 h, 10 µM [8]: 32%; inhibition at 1 h, 10 µM (Sodium channel site 2): 21%; inhibition at 2 h, 10 µM [9]: -25%; inhibition in vivo at 5.73 mg/kg (TOV112D [10]): 56%
C/C(=N\Nc1nc2ccccc2s1)c1cc(OCCO)ccn1		inactive			2.8	22 nM	
C/C(=N\Nc1nc2ccccc2s1)c1cc(OCCN(C)C)ccn1		Active			2.5	55 nM	inhibition at 2 h, 10 µM (Mu-type opioid receptor): 48%; inhibition at 10 µM (hERG (KCNH2)): 95%; inhibition at 1 h, 10 µM [8]: 76%; inhibition at 1 h, 10 µM (Sodium channel site 2): 36%; inhibition at 2 h, 10 µM [9]: 82%
C/C(=N\Nc1nc2ccccc2s1)c1cc(N(C)C)ccn1		Active	48 nM				
C/C(=N\NC(=S)N1CCC1)c1ncccc1C		inactive					
C/C(=N\Nc1nc2ccccc2n1CCN(C)C)c1ccccn1		Active	42 nM	5.2	1.6	61 nM	
C/C(=N\Nc1nc2ccccc2o1)c1ccccn1		Active	6 nM				Activity (NCI-H460): inactive; Activity (NCI-H1299 [11]): inactive; inhibition at 2 h, 10 µM (Mu-type opioid receptor): 2%; inhibition at 10 µM (hERG (KCNH2)): 21%; inhibition at 1 h, 10 µM (Sodium channel site 2): 12%; inhibition at 2 h, 10 µM [9]: 21%
C/C(=N\NC(=S)N1CCC1)c1cnccn1	99.4 nM	Active		4.5	2		
C/C(=N\Nc1nccn1C)c1ccccn1		Active	445 nM	47.1	0.9	408 nM	inhibition at 2 h, 10 µM (Mu-type opioid receptor): -2%; inhibition at 10 µM (hERG (KCNH2)): 7%; inhibition at 1 h, 10 µM [8]: 11%; inhibition at 1 h, 10 µM (Sodium channel site 2): 23%; inhibition at 2 h, 10 µM [9]: 4%; inhibition in vivo at 5.73 mg/kg (TOV112D [10]): 57%
CC(C)(C)/C(=N\NC(=S)N1CCC1)c1ccccn1		inactive			0.7		Kd [1]: Not Active

The next lines start with results.

Kd ([1]; read-out: Kd)	Compound	Activity [2]	EC50 (TOV112D [3])	Ratio EC50 [4]	Ratio (NCI-H1299 [5])	Kd [7]	other results
48.3 nM	C/C(=N\NC(=S)N1CCC1)c1cccc(C)n1	Active	132 nM				
17 nM	O=C(O)CN(CC(=O)O)CC(=O)O [NITRILOTRIACETIC ACID]						
386 nM	COCCOc1ccc2nc(N/N=C(\C)c3ccccn3)sc2c1	Active			2.4	81 nM	
